Data as given in ChEMBL document CHEMBL5390313, “Highly Potent Peptide Therapeutics To Prevent Protein Aggregation in Huntington's Disease” (ACS Med Chem Lett, 2023).
Activity calls are given as the source filed them. No cut-off for these calls is given here.

What was measured:
[1] = test system: Huntingtin (Homo sapiens), P42858 [UNDEFINED MUTATION]; assay: Inhibition of TEV protease-induced 6His-GST tagged huntingtin polyQ 46 mutant (unknown origin) aggregation assessed as decrease in fibril length at 10 uM measured after 2 to 12 hrs by AFM imaging analysis; conditions: time 2-12 hrs
Sequence of Huntingtin (Homo sapiens), P42858 [UNDEFINED MUTATION] (P42858 whole entry, looked up, change not shown): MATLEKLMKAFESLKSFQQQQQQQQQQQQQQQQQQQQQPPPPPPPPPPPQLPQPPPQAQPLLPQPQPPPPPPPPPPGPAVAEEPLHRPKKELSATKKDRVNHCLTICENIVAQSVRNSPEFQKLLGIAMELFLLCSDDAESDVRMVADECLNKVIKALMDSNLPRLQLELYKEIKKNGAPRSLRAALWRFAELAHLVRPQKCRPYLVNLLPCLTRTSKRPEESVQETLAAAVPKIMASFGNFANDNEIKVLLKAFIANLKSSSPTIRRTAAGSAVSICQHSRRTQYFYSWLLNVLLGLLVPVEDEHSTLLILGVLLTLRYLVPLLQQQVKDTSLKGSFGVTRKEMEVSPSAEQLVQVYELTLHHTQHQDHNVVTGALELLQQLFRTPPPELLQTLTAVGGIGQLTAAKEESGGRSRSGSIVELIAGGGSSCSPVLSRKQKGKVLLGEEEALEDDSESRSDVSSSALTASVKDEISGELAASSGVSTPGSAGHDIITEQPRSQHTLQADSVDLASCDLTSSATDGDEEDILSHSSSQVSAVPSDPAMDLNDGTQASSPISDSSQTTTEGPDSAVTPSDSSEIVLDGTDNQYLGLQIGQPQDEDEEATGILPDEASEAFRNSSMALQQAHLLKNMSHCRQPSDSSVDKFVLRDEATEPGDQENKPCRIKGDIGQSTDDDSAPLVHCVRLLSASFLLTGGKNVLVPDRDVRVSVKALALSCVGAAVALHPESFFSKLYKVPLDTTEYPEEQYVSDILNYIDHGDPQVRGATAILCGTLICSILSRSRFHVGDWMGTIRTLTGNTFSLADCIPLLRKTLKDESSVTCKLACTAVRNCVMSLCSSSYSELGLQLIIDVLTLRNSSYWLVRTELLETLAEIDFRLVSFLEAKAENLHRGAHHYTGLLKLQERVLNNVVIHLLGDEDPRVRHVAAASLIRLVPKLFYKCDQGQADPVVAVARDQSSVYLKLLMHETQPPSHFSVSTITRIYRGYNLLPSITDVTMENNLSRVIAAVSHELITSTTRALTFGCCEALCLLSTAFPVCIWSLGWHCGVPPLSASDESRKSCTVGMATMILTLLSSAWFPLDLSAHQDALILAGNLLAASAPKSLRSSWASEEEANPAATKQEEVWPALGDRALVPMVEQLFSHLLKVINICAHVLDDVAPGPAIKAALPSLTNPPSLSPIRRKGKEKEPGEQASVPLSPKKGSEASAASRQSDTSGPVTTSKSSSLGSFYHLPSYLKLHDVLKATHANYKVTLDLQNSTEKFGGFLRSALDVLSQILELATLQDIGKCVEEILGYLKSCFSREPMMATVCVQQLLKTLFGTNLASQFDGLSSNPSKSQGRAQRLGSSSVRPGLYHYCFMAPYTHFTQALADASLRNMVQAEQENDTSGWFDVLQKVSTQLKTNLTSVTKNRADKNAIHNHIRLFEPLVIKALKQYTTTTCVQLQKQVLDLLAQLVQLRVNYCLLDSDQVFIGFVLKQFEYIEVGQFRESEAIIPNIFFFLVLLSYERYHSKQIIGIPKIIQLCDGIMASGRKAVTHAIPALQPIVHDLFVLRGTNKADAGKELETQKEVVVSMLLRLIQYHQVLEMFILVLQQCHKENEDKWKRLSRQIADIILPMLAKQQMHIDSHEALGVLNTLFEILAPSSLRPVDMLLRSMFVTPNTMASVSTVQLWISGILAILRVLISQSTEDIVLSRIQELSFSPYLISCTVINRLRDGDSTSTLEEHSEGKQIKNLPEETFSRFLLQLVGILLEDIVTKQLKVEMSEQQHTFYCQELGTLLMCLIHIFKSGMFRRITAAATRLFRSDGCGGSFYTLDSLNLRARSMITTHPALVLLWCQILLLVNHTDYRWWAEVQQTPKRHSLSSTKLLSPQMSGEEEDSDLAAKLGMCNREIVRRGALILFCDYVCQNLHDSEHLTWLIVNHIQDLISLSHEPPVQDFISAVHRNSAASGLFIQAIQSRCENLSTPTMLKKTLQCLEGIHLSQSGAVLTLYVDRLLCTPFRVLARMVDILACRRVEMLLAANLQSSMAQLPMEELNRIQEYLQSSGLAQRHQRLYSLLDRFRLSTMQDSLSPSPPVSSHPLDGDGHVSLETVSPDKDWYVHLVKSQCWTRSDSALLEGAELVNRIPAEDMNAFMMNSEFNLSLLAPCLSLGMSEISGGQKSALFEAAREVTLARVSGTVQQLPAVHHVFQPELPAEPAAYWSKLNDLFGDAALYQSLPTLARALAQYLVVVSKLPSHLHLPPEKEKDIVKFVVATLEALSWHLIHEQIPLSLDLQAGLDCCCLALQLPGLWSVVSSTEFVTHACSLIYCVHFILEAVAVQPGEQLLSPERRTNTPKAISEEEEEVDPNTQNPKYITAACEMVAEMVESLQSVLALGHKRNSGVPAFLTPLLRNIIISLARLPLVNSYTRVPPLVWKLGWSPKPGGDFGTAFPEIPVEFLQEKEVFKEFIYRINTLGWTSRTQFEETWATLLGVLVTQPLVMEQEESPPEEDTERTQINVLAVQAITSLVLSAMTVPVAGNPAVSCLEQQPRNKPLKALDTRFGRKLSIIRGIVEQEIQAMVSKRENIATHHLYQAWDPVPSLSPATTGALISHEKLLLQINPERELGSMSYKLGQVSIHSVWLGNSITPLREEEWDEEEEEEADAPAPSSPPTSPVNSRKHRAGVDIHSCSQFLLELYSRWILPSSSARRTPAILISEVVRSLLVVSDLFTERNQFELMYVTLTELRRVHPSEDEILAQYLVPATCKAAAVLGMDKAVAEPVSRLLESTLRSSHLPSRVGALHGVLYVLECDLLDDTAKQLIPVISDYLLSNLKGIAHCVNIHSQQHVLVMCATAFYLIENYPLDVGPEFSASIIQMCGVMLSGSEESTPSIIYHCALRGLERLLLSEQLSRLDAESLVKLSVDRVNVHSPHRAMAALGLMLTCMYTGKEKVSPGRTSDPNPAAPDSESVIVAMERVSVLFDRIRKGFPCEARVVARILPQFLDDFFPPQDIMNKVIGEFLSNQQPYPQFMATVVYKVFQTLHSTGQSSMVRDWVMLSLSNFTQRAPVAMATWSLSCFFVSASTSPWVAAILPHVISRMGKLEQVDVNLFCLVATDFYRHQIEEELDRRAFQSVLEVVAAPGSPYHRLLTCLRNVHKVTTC

[2] = test system: Huntingtin (Homo sapiens), P42858 [UNDEFINED MUTATION]; assay: Inhibition of TEV protease-induced 6His-GST tagged huntingtin polyQ 103 mutant (unknown origin) aggregation assessed as decrease in fibril length at 10 uM measured after 2 to 12 hrs by AFM imaging analysis; conditions: time 2-12 hrs
[3] = test system: Huntingtin (Homo sapiens), P42858 [UNDEFINED MUTATION]; assay: Inhibition of TEV protease-induced 6His-GST tagged wildtype huntingtin polyQ 25 (unknown origin) aggregation assessed as decrease in fibril length at 10 uM incubated for 24 hrs by AFM imaging analysis relative to control; parameters: scale not given: the % may be the effect or the level left
Summary of the method: (§1)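 AFM imaging of Htt fibrils grown for 2 h after TEV cleavage in TEV cleavage buffer (pH 8.0). Peptide was then added, defining t = 0 h. Fibril length was measured at 0, 4, 8 and 24 h and reported as the mean length of 100 fibrils with standard deviation at each time point.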

[4] = test system: Huntingtin (Homo sapiens), P42858 [UNDEFINED MUTATION]; assay: (§2) Inhibition of TEV protease-induced 6His-GST tagged wildtype huntingtin polyQ 25 (unknown origin) aggregation expressed in Escherichia coli BL21(DE3) assessed as relative fluorescence unit at 1:1 molar ratio incubated for 16 hrs by ThT fluorescence based spectrophotometer analysis (reference value: 666 a.u.)
Summary of the method: (§3)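 Aggregation started by TEV protease addition, with ThT readings beginning right after cleavage. Peptide added equimolar (1:1) to each Htt protein. Fluorescence was followed at 37 °C for at least 16 h, with excitation at 438 nm and emission at 495 nm. The end-point value at 16 h is averaged over triplicates.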

[5] = test system: Huntingtin (Homo sapiens), P42858 [UNDEFINED MUTATION]; assay: as §2, with “tagged” for “tagged wildtype”, “103 mutant” for “25”, “1235” for “666”; summary of the method: as §3
[6] = test system: Huntingtin (Homo sapiens), P42858 [UNDEFINED MUTATION]; assay: Inhibition of TEV protease-induced 6His-GST tagged huntingtin polyQ 103 mutant (unknown origin) aggregation assessed as reduction in individual fibrils at 10 uM measured immediately by AFM imaging analysis
Summary of the method: (§4)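 AFM imaging of Htt aggregates after TEV cleavage. Fibrils were allowed to grow for 2 h, then peptide or nothing (control) was added, defining t = 0 h. Images were taken over 0–24 h and scored for spherical oligomers, individual fibrils, branching and aggregate clusters.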

[7] = test system: Huntingtin (Homo sapiens), P42858 [UNDEFINED MUTATION]; assay: Inhibition of TEV protease-induced 6His-GST tagged huntingtin polyQ 46 mutant (unknown origin) aggregation assessed as decrease in fibril length at 10 uM incubated for 24 hrs by AFM imaging analysis relative to control; parameters: scale not given: the % may be the effect or the level left; summary of the method: as §1
[8] = test system: Huntingtin (Homo sapiens), P42858 [UNDEFINED MUTATION]; assay: Inhibition of TEV protease-induced 6His-GST tagged huntingtin polyQ 103 mutant (unknown origin) aggregation assessed as reduction of spherical oligomers at 10 uM measured immediately by AFM imaging analysis; summary of the method: as §4
[9] = test system: Huntingtin (Homo sapiens), P42858 [UNDEFINED MUTATION]; assay: Inhibition of TEV protease-induced 6His-GST tagged huntingtin polyQ 103 mutant (unknown origin) aggregation assessed as isolated fibrils at 10 uM measured after 4 to 8 hrs by AFM imaging analysis; conditions: time 4-8 hrs
[10] = test system: Huntingtin (Homo sapiens), P42858 [UNDEFINED MUTATION]; assay: as §2, with “tagged” for “tagged wildtype”, “46 mutant” for “25”, “692” for “666”; summary of the method: as §3
[11] = test system: Huntingtin (Homo sapiens), P42858 [UNDEFINED MUTATION]; assay: Inhibition of TEV protease-induced 6His-GST tagged huntingtin polyQ 103 mutant (unknown origin) aggregation assessed as decrease in fibril length at 10 uM incubated for 24 hrs by AFM imaging analysis relative to control; parameters: scale not given: the % may be the effect or the level left; summary of the method: as §1
[12] = test system: Huntingtin (Homo sapiens), P42858 [UNDEFINED MUTATION]; assay: Inhibition of TEV protease-induced 6His-GST tagged huntingtin polyQ 46 mutant (unknown origin) aggregation assessed as decrease in individual fibers at 10 uM measured after 2 to 24 hrs by AFM imaging analysis; conditions: time 2-24 hrs; summary of the method: as §4
[13] = test system: Huntingtin (Homo sapiens), P42858 [UNDEFINED MUTATION]; assay: Inhibition of TEV protease-induced 6His-GST tagged huntingtin polyQ 103 mutant (unknown origin) aggregation assessed as decrease in individual fibers at 10 uM measured after 2 to 24 hrs by AFM imaging analysis; conditions: time 2-24 hrs; summary of the method: as §4
[14] = test system: Huntingtin (Homo sapiens), P42858 [UNDEFINED MUTATION]; assay: Inhibition of TEV protease-induced 6His-GST tagged wildtype huntingtin polyQ 25 (unknown origin) aggregation assessed as decrease in individual fibers at 10 uM measured after 2 to 24 hrs by AFM imaging analysis; conditions: time 2-24 hrs; summary of the method: as §4
[15] = test system: Huntingtin (Homo sapiens), P42858 [UNDEFINED MUTATION]; assay: Inhibition of TEV protease-induced 6His-GST tagged huntingtin polyQ 46 mutant (unknown origin) aggregation assessed as reduction of spherical oligomers at 10 uM measured immediately by AFM imaging analysis; summary of the method: as §4
[16] = test system: Huntingtin (Homo sapiens), P42858 [UNDEFINED MUTATION]; assay: Inhibition of TEV protease-induced 6His-GST tagged wildtype huntingtin polyQ 25 (unknown origin) aggregation assessed as reduction of spherical oligomers at 10 uM measured immediately by AFM imaging analysis
[17] = test system: Huntingtin (Homo sapiens), P42858 [UNDEFINED MUTATION]; assay: Inhibition of TEV protease-induced 6His-GST tagged huntingtin polyQ 103 mutant (unknown origin) aggregation assessed as decrease in fibril branching at 10 uM measured after 4 to 24 hrs by AFM imaging analysis; conditions: time 4-24 hrs; summary of the method: as §4
[18] = test system: Huntingtin (Homo sapiens), P42858 [UNDEFINED MUTATION]; assay: Inhibition of TEV protease-induced 6His-GST tagged huntingtin polyQ 103 mutant (unknown origin) aggregation assessed as decrease in fibril clustering at 10 uM measured after 24 hrs by AFM imaging analysis; summary of the method: as §4

Structure (SMILES)	inhibition [1]	inhibition [2]	Activity [3] [%]	RFU [4] [a.u.]	RFU [5] [a.u.]	inhibition [6]	Activity [7] [%]	inhibition [8]	inhibition [9]	RFU [10] [a.u.]	Activity [11] [%]	inhibition [12]	inhibition [13]	inhibition [14]	inhibition [15]	inhibition [16]	inhibition [17]	inhibition [18]
CSCC[C@H](NC(=O)[C@@H](N)Cc1c[nH]c2ccccc12)C(=O)N[C@@H](Cc1ccccc1)C(=O)N1CCC[C@H]1C(=O)N[C@@H](CO)C(=O)N[C@@H](CC(C)C)C(=O)N[C@@H](CCCCN)C(=O)N[C@@H](CC(C)C)C(=O)N[C@@H](CC(C)C)C(=O)N[C@@H](CC(=O)O)C(=O)N[C@@H](Cc1ccc(O)cc1)C(=O)N[C@@H](Cc1c[nH]cn1)C(=O)O	Active	Active	25.6	552	431	inactive	17.3	inactive	Active	634	28	Active	Active	Active	inactive	inactive	Active	Active
CC(C)C[C@H](NC(=O)CNC(=O)[C@H](CC(C)C)NC(=O)[C@H](CO)NC(=O)[C@H](CC(N)=O)NC(=O)[C@H](C)NC(=O)CNC(=O)[C@H](Cc1c[nH]cn1)NC(=O)[C@@H](N)Cc1c[nH]cn1)C(=O)N[C@H](C(=O)N[C@@H](CCC(N)=O)C(=O)N[C@@H](CO)C(=O)O)C(C)C	Active	Active	42.9	424	564	inactive	24.9	inactive	Active	357	36.7	Active	Active	Active	inactive	inactive	Active	Active
CSCC[C@H](NC(=O)[C@H](CO)NC(=O)[C@H](Cc1c[nH]cn1)NC(=O)[C@H](CC(C)C)NC(=O)CNC(=O)[C@@H](N)Cc1c[nH]cn1)C(=O)N[C@@H](Cc1c[nH]cn1)C(=O)N[C@@H](CC(N)=O)C(=O)N[C@@H](CCCCN)C(=O)N[C@@H](CC(C)C)C(=O)N[C@@H](CC(C)C)C(=O)N[C@@H](CCC(N)=O)C(=O)N[C@H](C(=O)O)[C@@H](C)O	Active	Active	38.3	459	433	inactive	17.6	inactive	Active	500	22.7	Active	Active	Active	inactive	inactive	Active	Active
